In ChEMBL document CHEMBL1148035, “Isolation of bioactive and other oxoaporphine alkaloids from two annonaceous plants, Xylopia aethiopica and Miliusa cf. banacea” (J Nat Prod, 1994):

What was measured:
Saccharomyces cerevisiae [1] = test: DNA damaging activity against rad 6 DNA repair gene deficient Saccharomyces cerevisiae mutant assessed as drug level required to produce 12 mm zone of inhibition well after 48 hrs; type: functional
Outline: (§1)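 Yeast agar-well diffusion assay: test material in a 100 μl well, incubated 48 h at 37°. IC12 is the concentration in μg/ml giving a 12 mm diameter zone of inhibition around the well. Reported values are averages of 2 or 3 determinations.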

Saccharomyces cerevisiae [2] = test: DNA damaging activity against rad 52 DNA repair gene/topoisomerase 1 deficient Saccharomyces cerevisiae mutant assessed as drug level required to produce 12 mm zone of inhibition well after 48 hrs; type: functional; outline: as §1
Saccharomyces cerevisiae [3] = test: DNA damaging activity against rad 52 DNA repair gene deficient Saccharomyces cerevisiae mutant assessed as drug level required to produce 12 mm zone of inhibition after 48 hrs; type: functional; outline: as §1
Saccharomyces cerevisiae [4] = test: DNA damaging activity against wild type Saccharomyces cerevisiae expressing rad DNA repair gene assessed as drug level required to produce 12 mm zone of inhibition after 48 hrs; type: functional; outline: as §1
[5] = molecular target: DNA topoisomerase 2-alpha (Homo sapiens, UniProt P11388); test: Inhibition of DNA topoisomerase 2 assessed as bacteriophage P4 DNA unknotting after 30 mins
DNA topoisomerase 2-alpha, sequence (P11388 whole entry): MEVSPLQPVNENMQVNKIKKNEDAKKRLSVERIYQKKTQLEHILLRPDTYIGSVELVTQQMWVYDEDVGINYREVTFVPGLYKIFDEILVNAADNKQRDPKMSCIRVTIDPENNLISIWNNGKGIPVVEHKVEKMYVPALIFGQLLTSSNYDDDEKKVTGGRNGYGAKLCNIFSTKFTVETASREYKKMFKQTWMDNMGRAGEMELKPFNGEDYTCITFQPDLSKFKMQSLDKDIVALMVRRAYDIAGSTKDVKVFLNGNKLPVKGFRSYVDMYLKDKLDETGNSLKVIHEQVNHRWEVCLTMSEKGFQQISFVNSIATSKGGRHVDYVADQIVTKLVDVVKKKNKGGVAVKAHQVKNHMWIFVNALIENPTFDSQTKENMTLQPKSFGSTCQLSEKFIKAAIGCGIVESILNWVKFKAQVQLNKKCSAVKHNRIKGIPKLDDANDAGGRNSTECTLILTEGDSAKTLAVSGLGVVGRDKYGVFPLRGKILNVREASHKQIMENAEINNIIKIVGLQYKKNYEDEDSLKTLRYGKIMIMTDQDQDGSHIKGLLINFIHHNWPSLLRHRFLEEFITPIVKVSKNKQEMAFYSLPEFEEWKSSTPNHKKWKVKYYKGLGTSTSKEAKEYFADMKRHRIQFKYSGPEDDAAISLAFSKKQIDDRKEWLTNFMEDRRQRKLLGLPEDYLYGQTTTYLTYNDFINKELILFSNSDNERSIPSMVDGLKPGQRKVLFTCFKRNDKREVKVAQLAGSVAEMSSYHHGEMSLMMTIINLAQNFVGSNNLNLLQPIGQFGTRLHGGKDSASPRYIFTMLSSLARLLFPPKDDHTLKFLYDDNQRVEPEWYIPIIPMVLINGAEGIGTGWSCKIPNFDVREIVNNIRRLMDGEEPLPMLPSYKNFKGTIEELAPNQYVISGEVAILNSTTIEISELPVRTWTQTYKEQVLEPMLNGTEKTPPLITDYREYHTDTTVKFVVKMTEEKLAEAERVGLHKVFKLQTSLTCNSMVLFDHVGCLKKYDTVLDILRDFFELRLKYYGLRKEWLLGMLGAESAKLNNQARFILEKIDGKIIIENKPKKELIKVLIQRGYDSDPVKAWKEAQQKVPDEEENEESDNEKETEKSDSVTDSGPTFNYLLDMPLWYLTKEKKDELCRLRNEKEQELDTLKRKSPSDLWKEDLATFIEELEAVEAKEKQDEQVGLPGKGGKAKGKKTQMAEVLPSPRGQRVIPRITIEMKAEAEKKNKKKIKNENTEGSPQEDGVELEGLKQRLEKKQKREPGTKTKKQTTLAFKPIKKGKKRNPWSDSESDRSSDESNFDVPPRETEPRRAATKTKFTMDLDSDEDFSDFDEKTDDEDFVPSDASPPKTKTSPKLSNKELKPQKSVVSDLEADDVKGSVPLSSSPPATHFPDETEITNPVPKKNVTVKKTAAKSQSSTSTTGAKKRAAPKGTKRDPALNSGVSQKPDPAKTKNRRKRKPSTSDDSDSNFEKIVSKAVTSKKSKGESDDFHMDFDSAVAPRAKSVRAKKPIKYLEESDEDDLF

Saccharomyces cerevisiae [6] = test: Antifungal activity against rad 6 DNA repair gene deficient Saccharomyces cerevisiae mutant at 500 ug/ml; type: functional; settings: read-out: IZ
Outline: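 Yeast well-diffusion assay against the rad 6 DNA-repair-deficient Saccharomyces cerevisiae strain. Sample is applied at the stated concentration (μg/ml) to a 100 μl well. Plates are incubated 48 h at 37°. Read-out is the diameter of the zone of inhibition, in mm.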

| SMILES | Activity (Saccharomyces cerevisiae [1]) | Activity (Saccharomyces cerevisiae [2]) | Activity (Saccharomyces cerevisiae [3]) | Activity (Saccharomyces cerevisiae [4]) | IC50 [5] | zone of inhibition at 500 µg/mL (Saccharomyces cerevisiae [6]) |
| --- | --- | --- | --- | --- | --- | --- |
| COc1c(OC)c2c3c(nccc3c1OC)C(=O)c1ccccc1-2 [HOMOMOSCHATOLINE] | >500 µg/mL | >500 µg/mL | >500 µg/mL | – | – | – |
| COc1c(OC)c2c3c(nccc3c1OC)C(=O)c1cc3c(cc1-2)OCO3 [OXOPHOEBINE] | 4.7 µg/mL | 2.6 µg/mL | 6.4 µg/mL | >500 µg/mL | – | – |
| COc1cc2ccnc3c2c(c1OC)-c1ccccc1C3=O [LYSICAMINE] | >500 µg/mL | 390 µg/mL | 300 µg/mL | – | – | – |
| CC[C@@]1(O)C(=O)OCc2c1cc1n(c2=O)Cc2cc3ccccc3nc2-1 [CAMPTOTHECIN] | 8.7 µg/mL | >20 µg/mL | 0.6 µg/mL | – | – | – |
| O=C1c2ccc(O)cc2-c2c3c(cc4ccnc1c24)OCO3 | – | 72 µg/mL | 295 µg/mL | – | 42.9 µM | – |
| COC1=C(N)C(=O)c2nc(-c3nc(C(=O)O)c(C)c(-c4ccc(OC)c(OC)c4O)c3N)ccc2C1=O [STREPTONIGRIN] | 2.4 µg/mL | <0.4 µg/mL | 0.4 µg/mL | – | – | – |
| COc1ccc2c(c1)-c1c3c(cc4ccnc(c14)C2=O)OCO3 | – | 113 µg/mL | 214 µg/mL | – | 81.9 µM | – |
| O=C1c2ccccc2-c2c3c(cc4ccnc1c24)OCO3 [LIRIODENINE] | – | – | 16.7 µg/mL | 500 µg/mL | – | 15 mm |
| COc1cc2c(cc1OC)-c1c(OC)c(OC)cc3ccnc(c13)C2=O [OXOGLAUCINE] | >500 µg/mL | >500 µg/mL | >500 µg/mL | >500 µg/mL | – | – |
